# Calls of active or inactive are those of the source.
# Tests used:
# Rattus norvegicus [1] = species: Rattus norvegicus; test: Ability to inhibit the uptake of tritiated norepinephrine (NE) 0.1 uM concentration; assay type: functional
# In short: (§1)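 Male Wistar rat brain synaptosomes (P2 fraction): hypothalamus for NE, striatum for DA, cerebral cortex for 5-HT. Buffer is Tris- or HEPES-buffered salt medium with glucose, ascorbate and nialamide, pH 7.4 at 37 °C. Preincubated 10 min at 37 °C with compound. Uptake started with [3H]NE 100–300 nM, [3H]DA 50–300 nM or [3H]5-HT 100–200 nM, incubated 3 min (DA) or 6–10 min (NE, 5-HT). Blanks held on ice. Filtered, counted by scintillation.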
# [2] = target: Sodium-dependent dopamine transporter (Rattus norvegicus) (UniProt P23977); test: Ability to inhibit the uptake of [3H]dopamine (DA) 0.1 uM concentration at rat brain synaptosomes; assay type: functional, subcellular; in short: as §1
# [3] = target: Sodium-dependent serotonin transporter (Rattus norvegicus) (UniProt P31652); test: Ability to inhibit the uptake of [3H]- serotonin(5-HT) 0.1 uM concentration at rat brain synaptosomes; assay type: functional, subcellular; in short: as §1
# Mus musculus [4] = species: Mus musculus; test: Gross behavioral effects ascertained in mice; W indicates weak stimulant or depressant activity of little significance.; assay type: functional, organism-based
# In short: (§2)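 Male Swiss Webster mice, 18–24 g, three per dose, given ip doses of 1, 3, 10, 30, 100 and 300 mg/kg. Observed for gross behavior and held for 4 days. Scored as weak (W), stimulant (S), depressant (D) or convulsant (C).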
# Rattus norvegicus [5] = test: Ability to inhibit the uptake of tritiated serotonin(5-HT) 0.1 mg/kg concentration; assay type: functional
# Mus musculus [6] = species: Mus musculus; test: Antagonism of tetrabenazine (TBZ)-induced depression measured in mice by motor activity; assay type: functional; conditions: Mus musculus; read-out: ED50
# In short: (§3)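 Nonfasted male Swiss Webster mice, 18–24 g, ten per dose level and in saline controls. Test compound given ip 30 min before tetrabenazine 32 mg/kg ip; dose expressed as free base. Motor activity and ptosis scored. Control response ≤90% corrected by Abbott's formula.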
# Mus musculus [7] = species: Mus musculus; test: Antagonism of tetrabenazine (TBZ)-induced depression in mice measured for ptosis; assay type: functional; conditions: Mus musculus; read-out: ED50; in short: as §3
# Rattus norvegicus [8] = test: Ability to inhibit the uptake of tritiated norepinephrine (NE) 0.1 mg/kg concentration; assay type: functional
# Mus musculus [9] = species: Mus musculus; test: Gross behavioral effects ascertained in mice; assay type: functional, organism-based; in short: as §2
# Mus musculus [10] = test: Ability to antagonise intraperitoneal administration; weakly active (>=10% and <=30% antagonism) at 30 mg/kg is represented as >30; assay type: functional; conditions: ip; in short: as §3
# Mus musculus [11] = test: Ability to antagonise intraperitoneal dose; inactive (<10% antagonism) at 30 mg/kg is represented as I-30.; assay type: functional, organism-based; parameters: dose 30 mg/kg; in short: as §3
# [12] = target: Muscarinic acetylcholine receptor (Rattus norvegicus) (UniProt P08482+P08483+P08485+P08911+P10980); test: Binding affinity towards Muscarinic acetylcholine receptor at 10 uM concentration; assay type: protein assay
# Mus musculus [13] = species: Mus musculus; test: Gross behavioral effects ascertained in mice; S indicates significant stimulant properties.; assay type: functional, organism-based; in short: as §2
# [14] = target: D(1A) dopamine receptor (Rattus norvegicus) (UniProt P18901); test: Binding affinity towards Dopamine receptor D1 at 1.0 uM concentration
# In short: (§4)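 Rat brain crude synaptic membranes in 20 mM NaHEPES pH 7.5. Ligands: α1 cortex […] 0.4 nM, nonspecific with (-)-NE 100 μM, 30 min at 25 °C. […] D2 striatum [3H]spiperone 0.05 nM with (+)-butaclamol 1 μM, 45 min at 37 °C. S1 cortex [3H]5-HT 1 nM plus glutathione and MgCl2, with 5-HT 10 μM, 20 min at 37 °C. […] Samples filtered on GF/B and counted.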
# [15] = target: T1, Serotonin 2 (5-HT2) receptor (Rattus norvegicus) (UniProt P30994+P08909+P14842); test: Binding affinity towards 5-hydroxytryptamine 2 receptor; assay type: protein assay; conditions: concentration not given here; in short: as §4
# [16] = target: D(2) dopamine receptor (Rattus norvegicus) (UniProt P61169); test: Binding affinity towards dopamine receptor D2 at 1.0 uM concentration; in short: as §4
# [17] = target: Serotonin 1 (5-HT1) receptor (Rattus norvegicus) (UniProt P28564+P30940+P19327+P28565); test: Binding affinity towards serotonin S1 receptor at 1.0 uM; assay type: protein assay; in short: as §4
# Mus musculus [18] = species: Mus musculus; test: Gross behavioral effects ascertained in mice; D indicates significant depressant properties.; assay type: functional, organism-based
# In short: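 Male Swiss Webster albino mice, 18–24 g, three per dose, given ip 1, 3, 10, 30, 100 and 300 mg/kg. Gross behaviour observed and held 4 days. Estimated LD50 range from lethality count on day 4. Scored as weak stimulant/depressant, significant stimulant, significant depressant or overt convulsant.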
# Mus musculus [19] = test: (§5) Ability to antagonise intraperitoneal dose; inactive (<10% antagonism) at 30 mgjkg is represented as I-30.; assay type: functional, organism-based
# In short: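 Swiss Webster male albino mice, nonfasted, 18–24 g, 10 per dose and in saline control. Compound given ip 30 min before TBZ 32 mg/kg ip. Motor activity and ptosis scored. Response corrected by Abbott's formula when control response was 90% or less. Doses expressed as free base.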
# Rattus norvegicus [20] = test: Ability to inhibit the uptake of tritiated serotonin(5-HT) at 0.1 mg/kg concentration; assay type: functional
# [21] = target: Sodium-dependent dopamine transporter (Rattus norvegicus, UniProt P23977); test: Inhibition of the uptake of tritiated dopamine (DA) in rat synaptosomes; assay type: subcellular, Brain
# Mus musculus [22] = test: as §5; assay type: functional, organism-based; in short: as §3; remark: listed apart in the source
# Mus musculus [23] = test: as §5; assay type: functional, organism-based; in short: as §3; remark: listed apart in the source
# Mus musculus [24] = species: Mus musculus; test: Gross behavioral effects ascertained in mice; C indicates overt convulsant; assay type: functional, organism-based; in short: as §2
# [25] = target: Adrenergic receptor alpha-1 (Rattus norvegicus) (UniProt P15823+P23944+P43140); test: Binding affinity towards alpha-1 adrenergic receptor at 1.0 uM concentration; assay type: protein assay; in short: as §4
# Mus musculus [26] = test: Ability to antagonise intraperitoneal 30 mg/kg dose; inactive (<10% antagonism) at 30 mgjkg is represented as I-30.; assay type: functional, organism-based; parameters: dose 30 mg/kg; in short: as §3
# [27] = target: Sodium-dependent serotonin transporter (Rattus norvegicus) (UniProt P31652); test: Inhibition of tritiated serotonin(5-HT) uptake at 0.1 uM concentration; assay type: functional; in short: as §1
# [28] = target: T1, Serotonin 2 (5-HT2) receptor (Rattus norvegicus); test: Binding affinity towards 5-hydroxytryptamine 2 receptor at 1.0 uM concentration; assay type: protein assay; in short: as §4
# Rattus norvegicus [29] = species: Rattus norvegicus; test: Ability to inhibit the uptake of tritiated norepinephrine (NE) at 0.1 uM concentration; assay type: functional; in short: as §1
# [30] = target: Sodium-dependent dopamine transporter (Rattus norvegicus) (UniProt P23977); test: Inhibition of tritiated dopamine (DA) uptake at 0.1 uM concentration; assay type: functional; in short: as §1
# Mus musculus [31] = test: Ability to antagonise intraperitoneal administration; inactive (<10% antagonism) at 30 mgjkg is represented as I-30.; assay type: functional, organism-based; in short: as §3
# Rattus norvegicus [32] = species: Rattus norvegicus; test: Ability to inhibit the uptake of tritiated dopamine (DA) 1 uM concentration; assay type: functional
# In short: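 Rat brain synaptosomal [3H]dopamine uptake: striatal P2 fraction, test compound at 1.00 μM. Preincubated at 37 °C, then 50–300 nM [3H]DA for 3 min. Blanks on ice. Filtration and scintillation counting; percent inhibition of control uptake.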
# [33] = target: Norepinephrine transporter (Rattus norvegicus) (UniProt Q9WTR4); test: Ability to inhibit the uptake of [3H]norepinephrine (NE) 0.1 uM concentration at rat brain synaptosomes; assay type: functional, subcellular; in short: as §1
# Rattus norvegicus [34] = species: Rattus norvegicus; test: Ability to inhibit the uptake of tritiated dopamine (DA); assay type: functional; in short: as §1
# [35] = target: Norepinephrine transporter (Rattus norvegicus, UniProt Q9WTR4); test: Inhibition of uptake of tritiated norepinephrine (NE) in rat synaptosomes; assay type: subcellular, Brain
# Rattus norvegicus [36] = species: Rattus norvegicus; test: Ability to inhibit the uptake of tritiated serotonin (5-HT) at 0.1 uM concentration in rat synaptosomes; assay type: functional; conditions: Brain; in short: as §1
# T1 sequence (P08909 whole entry, looked up): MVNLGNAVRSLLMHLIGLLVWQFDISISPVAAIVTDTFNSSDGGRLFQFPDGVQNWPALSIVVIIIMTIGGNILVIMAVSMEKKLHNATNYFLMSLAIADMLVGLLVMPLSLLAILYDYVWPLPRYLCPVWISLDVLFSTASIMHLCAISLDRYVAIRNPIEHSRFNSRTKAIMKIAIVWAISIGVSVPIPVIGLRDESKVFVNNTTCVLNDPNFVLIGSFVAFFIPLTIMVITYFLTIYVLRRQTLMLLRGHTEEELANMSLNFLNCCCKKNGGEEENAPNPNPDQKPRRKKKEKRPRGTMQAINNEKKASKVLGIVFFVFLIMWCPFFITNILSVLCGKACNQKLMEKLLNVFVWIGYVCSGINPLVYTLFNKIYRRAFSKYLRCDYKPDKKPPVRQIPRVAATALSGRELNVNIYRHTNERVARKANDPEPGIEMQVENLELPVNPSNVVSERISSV
# T1 sequence (P14842 whole entry, looked up): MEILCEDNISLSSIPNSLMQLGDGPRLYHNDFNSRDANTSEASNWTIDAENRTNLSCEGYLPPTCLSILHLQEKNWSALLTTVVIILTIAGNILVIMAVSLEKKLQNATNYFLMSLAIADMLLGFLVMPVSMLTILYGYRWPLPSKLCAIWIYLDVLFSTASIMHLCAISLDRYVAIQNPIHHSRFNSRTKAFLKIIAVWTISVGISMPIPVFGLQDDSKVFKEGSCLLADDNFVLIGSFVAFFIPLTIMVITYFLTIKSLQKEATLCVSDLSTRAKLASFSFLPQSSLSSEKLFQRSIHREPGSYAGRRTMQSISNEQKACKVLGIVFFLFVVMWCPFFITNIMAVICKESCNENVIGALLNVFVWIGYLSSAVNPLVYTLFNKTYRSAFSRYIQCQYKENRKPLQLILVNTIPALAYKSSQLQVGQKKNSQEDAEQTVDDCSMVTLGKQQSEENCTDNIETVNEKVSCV
# T1 sequence (P30994 whole entry, looked up): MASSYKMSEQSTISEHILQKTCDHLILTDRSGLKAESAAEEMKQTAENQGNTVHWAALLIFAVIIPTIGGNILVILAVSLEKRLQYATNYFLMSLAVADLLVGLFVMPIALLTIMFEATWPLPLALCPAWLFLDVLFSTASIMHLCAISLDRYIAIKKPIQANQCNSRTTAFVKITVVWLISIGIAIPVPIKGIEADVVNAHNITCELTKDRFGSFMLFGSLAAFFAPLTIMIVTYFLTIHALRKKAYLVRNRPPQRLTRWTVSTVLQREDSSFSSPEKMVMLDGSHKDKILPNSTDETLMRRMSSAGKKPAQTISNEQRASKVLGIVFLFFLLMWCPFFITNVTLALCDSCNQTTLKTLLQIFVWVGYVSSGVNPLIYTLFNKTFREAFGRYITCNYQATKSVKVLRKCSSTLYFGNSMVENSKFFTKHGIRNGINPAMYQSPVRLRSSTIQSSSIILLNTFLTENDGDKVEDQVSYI
# Sodium-dependent serotonin transporter (Rattus norvegicus), sequence (P31652 whole entry): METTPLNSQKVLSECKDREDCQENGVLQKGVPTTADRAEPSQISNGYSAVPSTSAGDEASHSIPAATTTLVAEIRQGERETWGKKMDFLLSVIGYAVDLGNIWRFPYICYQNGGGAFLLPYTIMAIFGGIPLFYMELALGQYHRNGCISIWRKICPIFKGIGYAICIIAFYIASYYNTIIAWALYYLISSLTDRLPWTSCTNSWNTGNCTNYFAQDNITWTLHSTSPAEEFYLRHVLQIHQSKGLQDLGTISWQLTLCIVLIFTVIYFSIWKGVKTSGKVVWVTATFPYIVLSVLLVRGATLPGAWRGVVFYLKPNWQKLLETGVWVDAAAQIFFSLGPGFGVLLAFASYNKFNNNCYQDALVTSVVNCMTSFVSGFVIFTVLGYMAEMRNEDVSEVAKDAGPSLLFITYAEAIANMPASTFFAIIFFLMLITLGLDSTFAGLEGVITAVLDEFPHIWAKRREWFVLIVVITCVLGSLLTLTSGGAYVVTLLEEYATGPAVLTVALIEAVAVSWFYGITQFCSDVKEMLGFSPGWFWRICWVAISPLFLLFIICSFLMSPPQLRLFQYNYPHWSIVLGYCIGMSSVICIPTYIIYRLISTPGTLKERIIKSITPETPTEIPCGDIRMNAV
# Sodium-dependent dopamine transporter, sequence (P23977 whole entry): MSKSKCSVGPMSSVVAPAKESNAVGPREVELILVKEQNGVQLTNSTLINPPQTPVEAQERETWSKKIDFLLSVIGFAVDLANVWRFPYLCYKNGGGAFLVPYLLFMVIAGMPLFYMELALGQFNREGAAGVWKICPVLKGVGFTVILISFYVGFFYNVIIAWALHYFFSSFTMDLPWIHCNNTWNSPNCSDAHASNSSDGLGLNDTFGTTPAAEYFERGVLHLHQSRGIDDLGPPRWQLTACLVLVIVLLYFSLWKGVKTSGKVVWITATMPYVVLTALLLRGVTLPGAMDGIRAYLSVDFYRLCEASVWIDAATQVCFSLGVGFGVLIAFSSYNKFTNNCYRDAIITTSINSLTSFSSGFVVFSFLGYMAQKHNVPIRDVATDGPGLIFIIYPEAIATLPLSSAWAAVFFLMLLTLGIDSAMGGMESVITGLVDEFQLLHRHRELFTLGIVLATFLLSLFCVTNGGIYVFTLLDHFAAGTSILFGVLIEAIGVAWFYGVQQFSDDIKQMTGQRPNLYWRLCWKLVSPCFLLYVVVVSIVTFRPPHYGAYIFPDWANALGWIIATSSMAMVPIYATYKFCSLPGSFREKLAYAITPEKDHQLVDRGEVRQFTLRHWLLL
# Sodium-dependent dopamine transporter (Rattus norvegicus), sequence (P23977 whole entry): as above
# Norepinephrine transporter (Rattus norvegicus), sequence (Q9WTR4 as listed by the source): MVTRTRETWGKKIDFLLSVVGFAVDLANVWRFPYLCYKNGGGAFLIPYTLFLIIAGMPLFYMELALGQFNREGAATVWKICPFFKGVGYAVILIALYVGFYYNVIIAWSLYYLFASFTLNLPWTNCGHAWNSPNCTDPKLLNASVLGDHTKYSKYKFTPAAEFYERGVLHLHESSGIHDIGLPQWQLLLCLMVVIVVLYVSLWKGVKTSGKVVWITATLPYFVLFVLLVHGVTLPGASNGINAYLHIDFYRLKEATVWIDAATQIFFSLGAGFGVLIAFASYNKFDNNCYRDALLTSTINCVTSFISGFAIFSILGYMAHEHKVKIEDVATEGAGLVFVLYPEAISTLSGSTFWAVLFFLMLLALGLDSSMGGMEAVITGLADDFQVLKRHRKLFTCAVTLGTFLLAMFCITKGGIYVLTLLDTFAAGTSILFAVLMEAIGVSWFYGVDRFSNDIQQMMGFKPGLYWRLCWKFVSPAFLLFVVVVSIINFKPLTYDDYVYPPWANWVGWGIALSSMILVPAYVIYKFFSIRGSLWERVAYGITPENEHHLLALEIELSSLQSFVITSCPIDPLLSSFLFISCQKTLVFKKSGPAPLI
# D(2) dopamine receptor (Rattus norvegicus), sequence (P61169 whole entry): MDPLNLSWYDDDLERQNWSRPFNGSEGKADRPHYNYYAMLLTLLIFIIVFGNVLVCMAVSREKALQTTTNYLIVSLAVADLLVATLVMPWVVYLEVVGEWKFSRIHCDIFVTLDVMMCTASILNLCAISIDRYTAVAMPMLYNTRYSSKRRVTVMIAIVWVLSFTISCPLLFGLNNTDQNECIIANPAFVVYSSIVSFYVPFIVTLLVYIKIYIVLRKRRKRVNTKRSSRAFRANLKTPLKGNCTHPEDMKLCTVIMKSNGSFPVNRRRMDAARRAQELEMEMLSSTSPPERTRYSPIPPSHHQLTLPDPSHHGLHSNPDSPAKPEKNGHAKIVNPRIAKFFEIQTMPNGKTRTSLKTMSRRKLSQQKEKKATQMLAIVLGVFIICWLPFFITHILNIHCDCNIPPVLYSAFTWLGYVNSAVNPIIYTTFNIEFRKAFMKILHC
# D(1A) dopamine receptor (Rattus norvegicus), sequence (P18901 whole entry): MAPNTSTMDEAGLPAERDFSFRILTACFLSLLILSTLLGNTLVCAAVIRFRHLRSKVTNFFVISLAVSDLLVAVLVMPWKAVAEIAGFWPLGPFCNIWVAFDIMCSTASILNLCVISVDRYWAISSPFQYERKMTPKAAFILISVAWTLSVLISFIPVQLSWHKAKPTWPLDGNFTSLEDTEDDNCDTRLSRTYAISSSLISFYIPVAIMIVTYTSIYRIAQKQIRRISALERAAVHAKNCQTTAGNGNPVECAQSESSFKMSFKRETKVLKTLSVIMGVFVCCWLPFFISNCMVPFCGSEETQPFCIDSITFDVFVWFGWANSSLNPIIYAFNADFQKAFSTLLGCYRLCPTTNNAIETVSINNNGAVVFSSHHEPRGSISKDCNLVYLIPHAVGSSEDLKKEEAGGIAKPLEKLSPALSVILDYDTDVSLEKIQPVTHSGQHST
# Norepinephrine transporter, sequence (Q9WTR4 whole entry): as the sequence (Q9WTR4 as listed by the source) above
compound,measurement,setting,value
FC(F)(F)c1cccc([C@@H]2CN3CCC[C@H]3c3cccc(Cl)c32)c1,Ki,Rattus norvegicus [1],~100 nM
same,inhibition,[2],4%
same,inhibition,[3],22%
Br.Cn1ccc2c1[C@H](c1ccccc1)CN1CCC[C@@H]21,behavior,Mus musculus [4],Weak
same,inhibition in vivo at 0.1 mg/kg,Rattus norvegicus [5],6%
same,ED50,Mus musculus [6],> 30 mg/kg
same,ED50,Mus musculus [7],> 30 mg/kg
same,inhibition in vivo at 0.1 mg/kg,Rattus norvegicus [8],8%
Br.CS(=O)(=O)c1ccc([C@@H]2CN3CCC[C@@H]3c3ccccc32)cc1,behavior,Mus musculus [9],inactive
same,ED50 at 30 mg/kg,Mus musculus [10],> 30 mg/kg
same,ED50,Mus musculus [11],inactive
c1ccc([C@@H]2CN3CCC[C@@H]3c3ccccc32)cc1 (stereo in doubt; 7b),inhibition,[12],0%
same,behavior,Mus musculus [13],Stimulant
same,inhibition,[14],35%
FC(F)(F)c1cccc([C@@H]2CN3CCC[C@@H]3c3ccccc32)c1 (stereo in doubt; (-)-37b),inhibition,[15],45%
same,inhibition,[16],9%
same,inhibition,[17],58%
c1ccc([C@@H]2CN3CCC[C@H]3c3[nH]c4ccccc4c32)cc1,inhibition in vivo at 0.1 mg/kg,Rattus norvegicus [5],-21%
same,ED50,Mus musculus [11],inactive
same,behavior,Mus musculus [18],Significant depressant
same,ED50,Mus musculus [19],inactive
same,inhibition in vivo at 0.1 mg/kg,Rattus norvegicus [8],7%
c1ccc([C@@H]2CN3CCC[C@H]3Cc3ccccc32)cc1,inhibition in vivo at 0.1 mg/kg,Rattus norvegicus [20],6%
C[C@@]12CCCCN1C[C@@H](c1ccccc1)c1ccccc12,Ki,[21],> 1000 nM
same,ED50,Mus musculus [22],inactive
same,ED50,Mus musculus [23],inactive
same,Ki,Rattus norvegicus [1],2 nM
same,behavior,Mus musculus [24],Overt convulsant
same,inhibition,[3],4%
FC(F)(F)c1cccc([C@@H]2CN3CCC[C@@H]3c3ccccc32)c1 (stereo in doubt; (+)-37b),behavior,Mus musculus [4],Partial stimulant
same,inhibition,[15],44%
same,inhibition,[25],48%
Br.c1ccc([C@H]2CN3CCC[C@H]3Cc3ccccc32)cc1,ED50,Mus musculus [6],> 3 mg/kg
same,inhibition in vivo at 0.1 mg/kg,Rattus norvegicus [20],9%
c1ccc(CCN2CCCC2c2ccccc2)cc1 (stereo not drawn),behavior,Mus musculus [4],Weak
same,inhibition in vivo at 0.1 mg/kg,Rattus norvegicus [5],4%
same,ED50,Mus musculus [6],~10 mg/kg
same,ED50,Mus musculus [7],~10 mg/kg
same,inhibition in vivo at 0.1 mg/kg,Rattus norvegicus [8],38%
Br.COc1cc([C@@H]2CN3CCC[C@H]3c3ccccc32)cc(OC)c1OC,behavior,Mus musculus [4],Partial stimulant
same,ED50,Mus musculus [26],inactive
same,inhibition,[25],90%
same,ED50,Mus musculus [11],inactive
same,inhibition,[27],12%
same,inhibition,[28],88%
same,Inhibition,Rattus norvegicus [29],9%
same,inhibition,[30],0%
c1ccc2c(c1)[C@H](C1CCCCC1)CN1CCC[C@@H]21,behavior,Mus musculus [4],Weak
same,ED50,Mus musculus [31],inactive
same,Inhibition,Rattus norvegicus [32],31%
same,inhibition,[33],0%
same,ED50,Mus musculus [23],inactive
same,inhibition,[3],0%
C[C@@]12CCCCN1C[C@H](c1ccccc1)c1ccccc12,behavior,Mus musculus [4],Weak
same,ED50,Mus musculus [23],inactive
same,Ki,Rattus norvegicus [34],36.4 nM
same,Ki,[35],10.5 nM
same,ED50,Mus musculus [11],inactive
same,inhibition,[3],15%
COc1ccc([C@@H]2CN3CCCC3c3cc(OC)c(OC)cc32)cc1OC (stereo partly drawn),Ki,[21],355 nM
same,ED50,Mus musculus [26],inactive
same,behavior,Mus musculus [24],Overt convulsant
same,ED50,Mus musculus [11],inactive
same,inhibition,[27],10%
same,Inhibition,Rattus norvegicus [29],18%
c1ccc([C@@H]2CN3CCC[C@H]3c3ccccc32)cc1 [listing 1 of 2 here],Ki,Rattus norvegicus [34],~100 nM
c1ccc([C@@H]2CN3CCC[C@H]3c3ccccc32)cc1 [listing 2 of 2 here],behavior,Mus musculus [4],Weak
same,inhibition,[33],21%
same,ED50,Mus musculus [23],inactive
same,behavior,Mus musculus [24],Overt convulsant
same,ED50,Mus musculus [11],inactive
same,inhibition,Rattus norvegicus [36],1%
same,inhibition,[3],-10%

# — ChEMBL document CHEMBL1123812, “Pyrroloisoquinoline antidepressants. 2. In-depth exploration of structure-activity relationships” (J Med Chem, 1987)
